Key:
HIV-1(IIIB) = assay: Anti-HIV-1 activity; assay type: cell-based; details: CEM cells, HIV-1 and HIV-2
In short: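 CEM cells (~3 × 10^5 cells/mL) infected with HIV-1(IIIB) at 100 CCID50 per mL, with dilutions of test compound. Incubated 4–5 days at 37 °C in humidified, CO2-controlled air. Giant (syncytium) cell formation scored under the microscope. EC50 is the concentration that inhibits HIV-induced cytopathic effect by 50%.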

Punta Toro virus = assay: Antiviral activity against Punta Toro virus in Vero cell cultures; assay type: cell-based; details: at 100 μM
influenza virus B = assay type: cell-based
feline corona virus = assay: Antiviral activity against feline corona virus in CrFK cell cultures; assay type: cell-based; details: at 100 μM
feline herpesvirus = assay: Antiviral activity against feline herpesvirus in CrFK cell cultures; assay type: cell-based; details: at 100 μM
Reverse transcriptase = assay: Activity against reverse transcriptase; assay type: biochemical; details: data not shown
Coxsackie virus B4 = assay: Antiviral activity against Coxsackie virus B4 in HeLa cell cultures; assay type: cell-based; details: at 100 μM
[1] = test system: herpes simplex virus type 1 (HSV-1); assay: Antiviral activity against HSV-1 in HEL cell cultures; assay type: cell-based; details: at 100 μM
reovirus-1 = assay: Antiviral activity against reovirus-1 in Vero cell cultures; assay type: cell-based; details: at 100 μM
HIV-1 (NL4.3) = assay: Anti-HIV-1 activity; assay type: cell-based; details: MT-4 cells
HSV-2 = assay: Antiviral activity against HSV-2 in HEL cell cultures; assay type: cell-based; details: at 100 μM
[2] = test system: respiratory syncytial virus (RSV); assay: Antiviral activity against RSV in HeLa cell cultures; assay type: cell-based; details: at 100 μM
influenza virus A (H1N1) = assay type: cell-based
Sindbis virus = assay: Antiviral activity against Sindbis virus in Vero cell cultures; assay type: cell-based; details: at 100 μM
vaccinia virus = assay type: cell-based
[3] = test system: vesicular stomatitis virus (VSV); assay type: cell-based
parainfluenza virus-3 = assay: Antiviral activity against parainfluenza virus-3 in Vero cell cultures; assay type: cell-based; details: at 100 μM
influenza virus A (H3N2) = assay type: cell-based
CEM cells = assay: Cytostatic properties in human T-lymphocyte; assay type: cell-based; details: concentration required to reduce CEM cell proliferation by 50%
In short: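 Cytostatic assay: (5–7.5) × 104 CEM cells per well with test compound. Cells proliferate 72 h at 37 °C in humidified, CO2-controlled air, then are counted in a Coulter counter. The 50% value is the concentration that inhibits cell proliferation by 50%.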

OC[C@H]1CC(O)C[C@@H]1O (stereo partly drawn) [Compound 14, (3S,4R)-3-hydroxy-4-hydroxymethyl cyclopentanol] was tested, and the “anti-HIV-1 or anti-HIV-2 activity (in words)” value (HIV-1(IIIB)) was “not active”.

In the case of OC[C@H]1[C@H](O)CC[C@@H]1O [Compound 15, 2-hydroxymethyl-3-hydroxycyclopentanol], the “activity against Punta Toro virus” value (Punta Toro virus) is reported as “did not show any measurable activity”, the “activity against influenza virus B” value (influenza virus B) is reported as “did not show any measurable activity” and the “activity against feline corona virus” value (feline corona virus) is reported as “did not show any measurable activity”. For the same compound, the “activity against feline herpesvirus” value (feline herpesvirus) was “did not show any measurable activity”, the “activity against reverse transcriptase” value (Reverse transcriptase) was “inactive” and the “activity against Coxsackie virus B4” value (Coxsackie virus B4) was “did not show any measurable activity”. The “activity against herpes simplex virus type 1 (HSV-1)” value [1] was “did not show any measurable activity”, the “activity against reovirus-1” value (reovirus-1) was “did not show any measurable activity” and the “antiviral activity against HIV-1 and HIV-2 in MT-4 cell cultures (in words)” value (“antiviral activity” below) (HIV-1 (NL4.3)) was “confirmed at low micromolar concentrations”. The “activity against HSV-2” value (HSV-2) was “did not show any measurable activity”, the “activity against respiratory syncytial virus (RSV)” value [2] was “did not show any measurable activity” and the “activity against influenza virus A (H1N1)” value (influenza virus A (H1N1)) was “did not show any measurable activity”. The “activity against Sindbis virus” value (Sindbis virus) was “did not show any measurable activity”, the “activity against vaccinia virus” value (vaccinia virus) was “did not show any measurable activity” and the “activity against vesicular stomatitis virus (VSV)” value [3] was “did not show any measurable activity”. The “activity against parainfluenza virus-3” value (parainfluenza virus-3) was “did not show any measurable activity” and the “activity against influenza virus A (H3N2)” value (influenza virus A (H3N2)) was “did not show any measurable activity”.

In the case of C[C@H](NP(=O)(Oc1cccc2ccccc12)O[C@@H]1CC[C@H](O)[C@H]1CO)C(=O)OCC(C)(C)C (stereo partly drawn) [Compound 17a, (1R,2R,3S)-3-Hydroxy-2-(hydroxymethyl)cyclopentyl-1-O-naphthyl-(neopentyl-L-alaninyl)-phosphate], the “antiviral activity” value (HIV-1 (NL4.3)) is reported as “devoid of any significant antiviral activity”.

CCCCCOC(=O)[C@H](C)NP(=O)(Oc1ccccc1)O[C@@H]1CC[C@H](O)[C@H]1CO (stereo partly drawn) [Compound 17b, (1R,2R,3S)-3-Hydroxy-2-(hydroxymethyl)cyclopentyl-1-O-phenyl-(pentoxy-L-alaninyl)-phosphate] was tested, and the “antiviral activity” value (HIV-1 (NL4.3)) was “devoid of any significant antiviral activity”.

With “(1R,2S,3S)-3-(Benzyloxycarbonyl)-2-(benzyloxycarbonylmethyl)cyclopentanol [Compound 13]” the “activity against reverse transcriptase” value (Reverse transcriptase) was “inactive” and the CC50 (CEM cells) was 94 ± 4.2 µM.

For “(3S,4R)-3-(Benzyloxycarbonyl)-4-(benzyloxycarbonylmethyl)cyclopentenol [Compound 11]”, the “anti-HIV-1 or anti-HIV-2 activity (in words)” value (HIV-1(IIIB)) was “not active” and the CC50 (CEM cells) was 110 ± 4.2 µM.

— publication PMC7127161 (Bioorganic & Medicinal Chemistry, 2014)
